Data: ChEMBL document CHEMBL1124502, “Novel indolecarboxamidotetrazoles as potential antiallergy agents” (J Med Chem, 1989)

Tests used:
[1] = biological target: T1, High affinity immunoglobulin epsilon receptor subunit alpha (Homo sapiens) (UniProt P12319); assay: (§1) Inhibition of anti-IgE antibody-stimulated histamine release in human basophills at 33 uM; type: functional
T1 sequence (whole entry): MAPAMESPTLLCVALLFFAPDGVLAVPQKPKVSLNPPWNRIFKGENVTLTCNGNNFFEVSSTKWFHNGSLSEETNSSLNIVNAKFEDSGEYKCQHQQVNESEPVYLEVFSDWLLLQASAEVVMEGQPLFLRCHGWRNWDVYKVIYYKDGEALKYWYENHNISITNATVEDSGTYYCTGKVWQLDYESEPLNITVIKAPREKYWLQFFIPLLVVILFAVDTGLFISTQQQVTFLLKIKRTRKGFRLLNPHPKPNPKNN
Procedure, shortened: (§2)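 Human leukocytes isolated after red-cell sedimentation, washed, suspended in buffer; preincubated with compound then challenged with anti-IgE. Released histamine measured by automated fluorometric assay; percent inhibition versus undrugged anti-IgE-challenged controls.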

[2] = biological target: T1, High affinity immunoglobulin epsilon receptor subunit alpha (Homo sapiens); assay: (§3) Inhibition of anti-IgE antibody-stimulated histamine release in human basophills at 10 uM; type: functional; procedure, shortened: as §2
[3] = species on record: Homo sapiens; assay: Inhibition of anti-IgE antibody-stimulated histamine release in human basophills at 33 uM; c = sample fluorescence interferes with the histamine assay; type: functional; procedure, shortened: as §2
[4] = species on record: Homo sapiens; assay: as §3; type: functional; procedure, shortened: as §2
[5] = species on record: Homo sapiens; assay: Inhibition of anti-IgE antibody stimulated histamine release in human lung, at 75 uM compound concentration; […]; type: functional
[6] = species on record: Cavia porcellus; assay: Inhibition of ovalbumin-stimulated histamine release in guinea pig lung, at 75 uM compound concentration; […]; type: functional
[7] = species on record: Homo sapiens; assay: as §1; type: functional, organism-based; procedure, shortened: as §2
[8] = species on record: Cavia porcellus; assay: Inhibition of ovalbumin-stimulated histamine release in guinea pig lung; type: functional, organism-based
[9] = species on record: Homo sapiens; assay: Inhibition of anti-IgE antibody stimulated histamine release in human lung; type: functional, organism-based
Procedure, shortened: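 Grossly normal human lung from lobectomy, dissected, chopped into 25–75-mg fragments, washed, held overnight in Tyrode's buffer at room temperature, rewashed. About 400 mg tissue at 37 °C in Tyrode's for 10 min, drug or vehicle added, 10 min later anti-IgE (final 3:1000), 30 min further incubation, supernatant sampled for histamine.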

[10] = species on record: Cavia porcellus; assay: Inhibition of ovalbumin stimulated histamine release in guinea pig lung
[11] = species on record: Homo sapiens; assay: Inhibition of anti-IgE antibody stimulated histamine release in human basophils; type: functional
Procedure, shortened: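 Human leukocytes obtained after red-cell sedimentation, washed and suspended in buffer, preincubated with drug, then challenged with anti-IgE. Histamine quantified by automated fluorometric assay; percent inhibition vs nondrug anti-IgE-challenged controls. IC50 from threefold concentrations 1–100 μM.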

| Compound | inhibition [1] [%] | inhibition [2] [%] | also measured |
| --- | --- | --- | --- |
| CC(C)Oc1c(C(=O)Nc2nn[nH]n2)n(-c2ccccc2)c2ccc(Cl)cc12 | 72 | 18 | – |
| COc1ccc2c(c1)cc(C(=O)Nc1nn[nH]n1)n2-c1ccccc1 | < 25 | – | – |
| COc1ccc2c(c1)c(OC(C)C)c(C(=O)Nc1nn[nH]n1)n2Cc1ccccc1 | 69 | 61 | – |
| COc1ccc2c(c1)c(OC(C)C)c(-c1nn[nH]n1)n2-c1ccccc1 | 37 | 25 | – |
| COc1cccc2c1c(OC(C)C)c(C(=O)Nc1nn[nH]n1)n2-c1ccccc1 | < 25 | – | – |
| COc1ccc(-n2c(C(=O)Nc3nn[nH]n3)c(OC(C)C)c3cc(OC)ccc32)cc1 | 49 | 16 | – |
| Cc1ccc2c(c1)c(OC(C)C)c(C(=O)Nc1nn[nH]n1)n2-c1ccccc1 | < 25 | – | – |
| CCCCCCCCCOc1c(C(=O)Nc2nn[nH]n2)n(-c2ccccc2)c2ccc(OC)cc12 | – | – | inhibition [3]: Sample fluorescence interferes with histamine assay |
| COc1ccc2c(c1)c(SC(C)C)c(C(=O)Nc1nn[nH]n1)n2-c1ccccc1 | 50 | 13 | – |
| CC(C)Oc1c(C(=O)Nc2nn[nH]n2)n(-c2ccccc2)c2ccc(OCc3ccccc3)cc12 | 66 | 65 | – |
| COc1ccc(-n2c(C(=O)Nc3nn[nH]n3)c(OC(C)C)c3ccccc32)cc1 | < 25 | – | – |
| COc1ccc2c(c1)c(Sc1ccccc1)c(C(=O)Nc1nn[nH]n1)n2-c1ccccc1 | 82 | 30 | – |
| CCOc1c(C(=O)Nc2nn[nH]n2)n(-c2ccccc2)c2ccc(OC)cc12 | 73 | – | Inhibition [4]: 55% |
| COc1ccc2c(c1)c(SC)c(C(=O)Nc1nn[nH]n1)n2-c1ccccc1 | 66 | 20 | – |
| CC(C)Oc1c(C(=O)Nc2nn[nH]n2)n(-c2ccccc2)c2cc(Cl)c(Cl)cc12 | 84 | 40 | – |
| COc1ccc2c(c1)c(O)c(C(=O)Nc1nn[nH]n1)n2-c1ccccc1 | < 25 | – | – |
| COc1ccc2c(c1)c(Oc1ccc([N+](=O)[O-])cc1)c(C(=O)Nc1nn[nH]n1)n2-c1ccccc1 | < 25 | – | – |

| Compound | inhibition [1] [%] | inhibition [2] [%] | also measured |
| --- | --- | --- | --- |
| CC(C)Oc1c(C(=O)Nc2nn[nH]n2)n(-c2ccccc2)c2ccc(Br)cc12 | 33 | 7 | – |
| COc1ccc2c(c1)c(C(C)C)c(C(=O)Nc1nn[nH]n1)n2-c1ccccc1 | < 25 | – | – |
| CC(C)Oc1c(C(=O)Nc2nn[nH]n2)n(-c2ccccc2)c2ccccc12 | < 25 | – | – |
| COc1ccc2[nH]c(C(=O)Nc3nn[nH]n3)c(OC(C)C)c2c1 | 62 | 17 | – |
| COc1ccc2c(c1)c(OCc1ccccc1)c(C(=O)Nc1nn[nH]n1)n2-c1ccccc1 | 84 | 43 | – |
| CCCc1c2oc(C(=O)O)cc(=O)c2cc2c(=O)cc(C(=O)O)n(CC)c12 [NEDOCROMIL] | < 25 | – | Inhibition [5]: <=25%; Inhibition [6]: <=25% |
| COc1ccc2c(c1)c(S(C)(=O)=O)c(C(=O)Nc1nn[nH]n1)n2-c1ccccc1 | < 25 | – | – |
| COc1ccc2c(c1)c(OC)c(C(=O)Nc1nn[nH]n1)n2-c1ccccc1 | 74 | 46 | – |
| COc1ccc2c(c1)c1oc(C(=O)Nc3nnn[nH]3)c(OC)c1n2-c1ccccc1.NC(N)=NCCC[C@H](N)C(=O)O | – | – | IC50 [7]: 8.5 µM; IC50 [8]: 13.4 µM |
| CCOc1c(C(=O)Nc2nn[nH]n2)[nH]c2ccc(OC)cc12 | 46 | 7 | – |
| CC(C)Oc1c(C(=O)Nc2nn[nH]n2)n(-c2ccccc2)c2ccc(O)cc12 | < 25 | – | – |
| COc1ccc2c(c1)c(OC(C)C)c(C(=O)Nc1nn[nH]n1)n2-c1ccccc1 | 82 | 46 | IC50 [9]: 16.6 µM; IC50 [10]: 26.7 µM; IC50 [11]: 15 µM |
| COc1ccc2c(c1)c(OC(C)C)c(C(=O)Nc1nn[nH]n1)n2C | 45 | 18 | – |
| O=C(Nc1nn[nH]n1)c1c(OCc2ccccc2)c2ccccc2n1-c1ccccc1 | < 25 | – | – |
| CCOc1c(C(=O)Nc2nn[nH]n2)n(Cc2ccccc2)c2ccc(OC)cc12 | 55 | 26 | – |
| COc1ccc2c(OC(C)C)c(C(=O)Nc3nn[nH]n3)n(-c3ccccc3)c2c1 | 50 | 24 | – |
| O=C([O-])c1cc(=O)c2c(OCC(O)COc3cccc4oc(C(=O)[O-])cc(=O)c34)cccc2o1.[Na+].[Na+] [CROMOLYN SODIUM] | < 25 | – | Inhibition [5]: <=25%; Inhibition [6]: <=25% |
